Screens from PubChem BioAssay.
CSN inh – blocks human CSN-mediated cullin deneddylation; Q92905; Purified CSN, SCF-Nedd8-OG deneddylation, fluorescence polarization; inhibition, % at 12.5 µM; 360,000 compounds, 0.38% hits;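 active = pattern-corrected inhibition above about 35%, with an unprinted fluorescence ratio check between 0.5 and 1.5, limit read from the data, passing the limit was not always enough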
Target sequence (Q92905 whole entry, looked up, one chain of several): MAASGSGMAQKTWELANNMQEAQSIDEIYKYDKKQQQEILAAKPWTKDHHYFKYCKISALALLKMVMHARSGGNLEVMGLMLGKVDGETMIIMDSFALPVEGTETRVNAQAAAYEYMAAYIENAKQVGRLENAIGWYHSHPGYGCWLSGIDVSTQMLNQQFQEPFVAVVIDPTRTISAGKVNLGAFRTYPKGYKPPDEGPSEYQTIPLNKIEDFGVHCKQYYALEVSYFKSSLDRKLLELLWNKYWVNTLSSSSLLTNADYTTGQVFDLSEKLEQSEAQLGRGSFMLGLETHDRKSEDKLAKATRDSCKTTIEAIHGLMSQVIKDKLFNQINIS
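Assay system: purified human Csn5 enzyme expressed in HEK293T cells; measure: % inhibition; also added: SCFSkp2-Nedd8OG substrate at 10 nM final; technique: fluorescence polarization; times: reaction 90 min, room temperature; medium: Tris buffer pH 7.5, NaCl, DTT, Tween-20, trehalose, ovalbumin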
Rpn11 block – blocks the human proteasome subunit Rpn11. O00487. human 26S proteasome, Ub4-pepOG fluorescence polarization; 20S core pre-blocked with epoxomicin. inhibition, % at 20 µM. 360,000 compounds, 0.59% hits. AID 588493;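 active = inhibition at 20 µM, scaled to each plate's controls, above about 33%, limit read from the data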
Neddylation inh – cullin neddylation inhibition | P61081+Q13564 | AID 651699 | TR-FRET cullin neddylation, biochemical | inhibition, % at 25 µM | 360,000 compounds, 0.58% hits; in the data active = inhibition above about 36%
TPT1 inh – inhibitors of Candida albicans tRNA 2'-phosphotransferase TPT1; recombinant caTPT1, FP RNA substrate dephosphorylation; inhibition, % at 5 µM; 300,000 compounds, 0.81% hits;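 active = inhibition above the mean of all tested compounds plus 3 SD, set per screening campaign, cut at about 24% in these data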
HNF4A DNA FP – change in binding of human HNF4 alpha to DNA | HNF4a-FITC DNA binding, fluorescence polarization, 1 h | activity change, % at 10 µM | 360,000 compounds, 0.3% hits | AID 1224865; in the data active = activity change above about 30%, passing the limit was not always enough
Rin1 Abl inh – inhibitors of human Rin1-Abl protein interaction; P00519+Q13671; TR-FRET Rin1/Abl binding, biochemical; inhibition, % at 7.35 µM; 360,000 compounds, 0.4% hits; AID 588664; in the data active = inhibition above about 5%, passing the limit was not always enough
TPT1 inh confirm – TPT1 (C. albicans) inhibition, confirmation; shares compounds with TPT1 inh; recombinant caTPT1, fluorescence polarization, RNase T1 coupled; inhibition, % at 5 µM; 2,400 compounds, 74% hits; AID 2149;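 active = inhibition above the primary screen limit, the mean inhibition of all tested compounds plus 3 SD, cut at about 25% in these data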
RNase T1 counter – counter-screen for TPT1 inhibitors: inhibitors of Aspergillus oryzae RNase T1 | shares compounds with TPT1 inh | RNase T1 cleavage, fluorescence polarization, 1536-well | inhibition, % at 5 µM | 2,400 compounds, 83% hits;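 active = inhibition above the solvent-only control well mean plus 3 SD, limit set per screening run, cut at about 23% in these data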;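 also: inhibitors block cleavage so intact labeled substrate keeps polarization high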
Target sequence (P00651 whole entry, looked up): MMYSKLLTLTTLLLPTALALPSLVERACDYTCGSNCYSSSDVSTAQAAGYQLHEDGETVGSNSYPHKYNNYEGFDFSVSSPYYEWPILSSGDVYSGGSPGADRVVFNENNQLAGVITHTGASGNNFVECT
A number is an active result; n = inactive; x = no result given. Most compounds without a hit are left out; they make up all but 2.4% or so of the library.

SMILES	CSN inh	Rpn11 block	Neddylation inh	TPT1 inh	HNF4A DNA FP	Rin1 Abl inh	TPT1 inh confirm	RNase T1 counter
COC(=O)C(C)n1nnc2sc(-c3ccccc3)cc2c1=O (configuration not stated)	n	n	n	26.2	n	n	27.5	33.0
O=C(Nc1cccc(Cl)c1)Nc1nnc(-c2ccncc2)s1	n	n	n	n	n	n	x	x
O=C1NC(=Nc2ccccc2Cl)S/C1=C\c1cccc([N+](=O)[O-])c1O	n	n	n	28.3	n	n	41.7	54.6
CC(CC1C(C#N)=C(N)SC(N)=C1C#N)c1ccccc1 (configuration not stated)	57.9	x	n	59.8	n	n	28.5	38.0
COC(=O)CCC(=O)c1oc2ccc(Br)cc2c1N	n	n	n	n	n	n	x	x
CCOC(=O)C1C(c2cc(OC)c(O)c(OC)c2)NC(=S)NC1(O)C(F)(F)F (configuration not stated)	n	n	n	n	n	n	x	x
COc1cc(/C=C2\SC(=S)N(NC(C)=O)C2=O)ccc1OC(=O)c1ccco1	n	n	n	x	n	n	x	x
CCOC(=O)Cc1nnc(NC(=O)CSc2ncc(-c3ccccc3)nn2)s1	n	n	n	n	n	n	x	x
CC(=O)Nc1ccc(N=Cc2c(O)ccc3ccccc23)cc1	n	x	n	46.1	77.1	n	46.5	78.6
COC(=O)C1C(=O)c2c([nH]c(C(=O)OCC3CCCO3)c2C)CC1C (configuration not stated)	n	n	n	n	n	n	x	x
CCCS(=O)(=O)NC(=O)C1(C)CCCN(C(=O)c2nc3ccccc3s2)C1 (configuration not stated)	n	n	n	x	n	n	x	x
CN1CCN(C(c2ccc(C(F)(F)F)cc2)c2cc(Cl)c3cccnc3c2O)CC1 (configuration not stated)	x	x	x	n	x	x	x	x
CCOc1cc(NC(=O)C2CC2)c(OCC)cc1NC(=O)c1cc(OC)c(OC)c(OC)c1	n	n	x	n	n	n	x	x
CCOC(=O)c1c(NC(=S)Nc2ccc(OCC)cc2)sc2c1CCN(C)C2	n	n	n	48.1	n	n	53.0	64.5
CCN(CC)c1ccc(/C=C2\C(=N)N3N=C(CC(=O)N4CCOCC4)SC3=NC2=O)cc1	n	x	n	137.1	n	n	173.8	164.1
COC(=O)c1ccc(COc2ccc(C)c(C)c2)o1	n	n	n	n	n	n	x	x
Cc1occc1C(=O)N/N=C/c1c(O)ccc2ccccc12	n	n	x	n	n	n	x	x
CC1Cc2c([nH]c(=O)n(-c3ccccc3)c2=O)O1 (configuration not stated)	n	n	n	x	n	n	x	x
COc1ccc(/C=C/c2cc[n+](C(=O)Cc3ccccc3)cc2)cc1	n	n	n	26.4	n	n	n	n
Nc1c(C(=O)Nc2ccc(S(=O)(=O)N3CCCC3)cc2)sc2nc3cc4c(cc3cc12)CCC4	n	n	n	38.6	n	n	24.8	34.4
C[C@H](CO)N1C[C@H](C)[C@H](CN(C)C(=O)Nc2ccc3c(c2)OCCO3)OCc2cnnn2CCCC1=O	n	n	n	x	n	n	x	x
Cc1nnc(NNS(=O)(=O)c2ccc(Cl)cc2)[nH]c1=O	n	n	n	n	n	n	x	x
CS(=O)(=O)c1ccc2c(c1)sc1nc(=O)c(/C=C3/C=CC(=O)C(O)=C3)c(N)n12	n	x	n	45.3	n	n	98.2	104.0
COc1cc(/C=C2\CC/C(=C\c3cc(OC)c(OC)c(OC)c3)C2=O)cc(OC)c1OC	n	n	n	39	n	n	48	57
CCOc1ccccc1C(=O)n1nc2nc(C)cc(C)c2c1N	n	n	n	44	n	n	n	n
SMILES	CSN inh	Rpn11 block	Neddylation inh	TPT1 inh	HNF4A DNA FP	Rin1 Abl inh	TPT1 inh confirm	RNase T1 counter
COC1=C/C(=C/c2c(N)n3c(nc2=O)sc2cc(S(C)(=O)=O)ccc23)C=CC1=O	n	x	n	54.3	95.7	n	146.5	143.0
C=CCn1c(/N=C/c2ccc(N(C)C)cc2)nc2ccccc21	n	x	n	26.6	59.0	n	110.3	117.2
CC(C)C(=O)n1nc(-c2cccnc2)nc1NCc1ccc(F)cc1	n	n	n	n	n	n	x	x
CCOC(=O)c1ccc2ncc(C(=O)OCC)c(NCCN3CCOCC3)c2c1	n	n	n	n	n	n	x	x
CCN(CC)c1nc(C)c(C(=S)Nc2cc([N+](=O)[O-])ccc2Cl)s1	n	x	n	28.3	47.2	n	61.0	73.2
C=CCOC(=O)C1=C(C)NC(SCC(=O)NC(=O)OCC)=C(C#N)C1c1cccnc1 (configuration not stated)	n	n	n	25	n	n	n	31
CN(C)/C=C/C(=O)/C=C/c1cn(-c2ncc(C(F)(F)F)cc2Cl)c2ccccc12	n	n	n	31.6	n	n	n	n
Nc1nc(N)c2ncc(C(=O)CCc3ccccc3)nc2n1	n	n	n	41	n	n	44	56
COC(=O)c1sccc1NC(=O)c1ccc(OC)cc1	n	n	n	62.7	n	n	n	n
COc1ccc(N(C(=O)Cn2nnc3ccccc32)C(C(=O)NCc2ccco2)c2ccc(C)o2)cc1 (configuration not stated)	n	n	n	n	n	n	x	x
COc1ccc(C/C(C)=N/NC(=O)c2cccnc2)cc1	n	n	n	n	n	n	x	x
CCCc1nc2ccc([N+](=O)[O-])cc2[nH]1	n	n	n	29	n	n	n	n
Cc1ccc(S(=O)(=O)CCC(=O)OCC(=O)N(Cc2ccccc2)C(C)C)cc1	n	n	n	n	n	n	x	x
Cc1csc(=O)n1CC(=O)OCC(=O)NNC(=O)c1ccc(Cl)cc1	n	n	n	x	n	n	x	x
CC(/C=C\c1ccccc1)=C/C(=O)O	n	n	n	n	n	n	x	x
COc1ccc(/C=C2/CC/C(=C\c3ccc(OC)c(OC)c3OC)C2=O)c(OC)c1OC	n	n	n	24	n	n	36	43
COc1ccc(-c2cn3c(C)c(C(=O)Nc4cccc(C)n4)sc3n2)cc1	n	n	n	n	n	n	x	x
Cc1ccc(S(=O)(=O)N2CCN(C(=O)Cc3ccc(S(=O)(=O)N4CCOCC4)s3)CC2)cc1	n	n	n	n	n	n	x	x
Cc1cccc(C)c1NC(=O)CN(C)C(=O)CCc1nc2sc3c(c2c(=O)[nH]1)CCCC3	n	n	n	x	n	n	x	x
Clc1ccc(NCc2cccnc2)cc1	n	n	n	n	n	n	x	x
C=CCn1c(=O)/c(=C/c2ccc(Cl)cc2)s/c1=C(/C#N)c1nnc2n1CCCCC2	n	n	n	n	n	n	x	x
Cc1ccc(C)c(S(=O)(=O)C(C#N)c2nc3ccccc3nc2N2CCCC2)c1 (configuration not stated)	n	n	n	n	n	n	x	x
